M5 ag = human M5 muscarinic receptor agonists, primary screen, CHO-K1 cells, Fluo-8 calcium fluorescence. AID 624037, 2012. Muscarinic acetylcholine receptor M5 (Homo sapiens), P08912. activation, % at 3 µM. actives 0.19% (n = 360,000). CHO-K1 hM5 cells; 0% DMSO wells, 100% maximal acetylcholine response;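 active = activation above the run's mean over test compounds plus 3 SD, cut at about 23% in these data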;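 note: signal is peak over basal fluorescence ratio across the kinetic read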
CHRM5 antagonist = human M5 muscarinic receptor antagonists, primary screen, CHO cells, Fluo-8 calcium fluorescence; Muscarinic acetylcholine receptor M5 (Homo sapiens), P08912; CHO-hM5 cells, ACh EC80; inhibition, % at 3 µM; actives 0.59% (n = 360,000); AID 624040, 2012;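 active = inhibition above a per-plate cutoff, the mean of that plate's test compounds plus 3 SD, cut at about 27% in these data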;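 note: 0% = acetylcholine EC80 with DMSO and 100% = DMSO without agonist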
CHRM5 PAM = human M5 muscarinic receptor positive allosteric modulators, primary screen, CHO-K1 cells, Fluo-8 calcium fluorescence | Muscarinic acetylcholine receptor M5 (Homo sapiens), P08912 | CHO-K1 hM5, ACh EC20 PAM; 0% = ACh EC20, 100% = ACh EC100 | activation, % at 3 µM | actives 0.3% (n = 360,000) | AID 624038, 2012;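 active = activation above the run cutoff, the mean activation of all test compounds plus 3 SD, cut at about 18% in these data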
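Measured by: Fluo-8 calcium fluorescence; material: human M5 receptor in CHO-K1 cells; schedule: Post-acetylcholine fluorescence recording 140 s; benchmarks: low control EC20 acetylcholine (0%), high control EC100 acetylcholine (100%); read-out: Max/basal fluorescence ratio as % of EC20–EC100 ACh window; compound: single dose, 3 µM nominal final test concentration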
M4 antag = human M4 muscarinic receptor antagonists, primary screen, CHO cells, Fluo-8 calcium fluorescence; CHO-hM4 cells, ACh EC80; inhibition, % at 3 µM; actives 0.73% (n = 360,000); AID 624125, 2012;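 active = inhibition above its plate's cutoff, the mean inhibition of sample wells plus 3 SD, cut at about 27% in these data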;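 note: 0% = acetylcholine EC80 with DMSO and 100% = DMSO without agonist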
Target sequence (P08173 whole entry, looked up): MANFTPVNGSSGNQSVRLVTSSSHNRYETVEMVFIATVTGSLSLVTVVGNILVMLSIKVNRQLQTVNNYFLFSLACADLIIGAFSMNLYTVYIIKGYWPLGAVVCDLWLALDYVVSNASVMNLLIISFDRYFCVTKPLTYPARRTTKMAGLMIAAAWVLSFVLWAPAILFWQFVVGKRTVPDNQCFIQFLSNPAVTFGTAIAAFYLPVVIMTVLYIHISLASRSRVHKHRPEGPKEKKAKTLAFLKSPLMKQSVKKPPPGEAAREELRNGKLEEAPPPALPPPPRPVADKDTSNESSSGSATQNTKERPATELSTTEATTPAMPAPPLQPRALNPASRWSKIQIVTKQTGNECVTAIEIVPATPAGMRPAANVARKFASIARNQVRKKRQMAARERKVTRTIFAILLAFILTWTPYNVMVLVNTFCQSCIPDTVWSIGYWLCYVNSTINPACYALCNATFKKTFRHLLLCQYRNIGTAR
M4 PAM = human M4 muscarinic receptor positive allosteric modulators, primary screen, CHO-K1 cells, Fluo-8 calcium fluorescence. Muscarinic acetylcholine receptor M4 (Homo sapiens), P08173. CHO-K1 hM4/Gqi5, ACh EC20; 0% = ACh EC20, 100% = maximal ACh. activation, % at 3 µM. actives 0.4% (n = 360,000). AID 624126, 2012;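 active = activation above its plate's cutoff, the mean activation of sample wells plus 3 SD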
M4 ag = human M4 muscarinic receptor agonists, primary screen, CHO-K1 cells, Fluo-8 calcium fluorescence; Muscarinic acetylcholine receptor M4 (Homo sapiens), P08173; CHO-K1 hM4/Gqi5; vehicle 0%, full acetylcholine response 100%; activation, % at 3 µM; actives 0.14% (n = 360,000); AID 624127, 2012;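 active = activation above the run mean over all test wells plus 3 SD, cut at about 32% in these data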;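 note: peak over basal fluorescence ratio per well then scaled between controls; 0% = DMSO wells and 100% = acetylcholine at EC100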
Active calls of the source: *. The list is not random: actives were taken first. Their share in the collection is about 1.9%.

SMILES	M5 ag	CHRM5 antagonist	CHRM5 PAM	M4 antag	M4 PAM	M4 ag
CCn1cc2nc(SCC(=O)Nc3ccc(F)cc3F)n(Cc3ccccc3)c(=O)c2n1	2	5	-3	-6	-2	10
Nc1c(Cl)ncnc1NCc1ccccc1	8	0	0	4	-7	7
O=[N+]([O-])c1cc2cccnc2c2ncccc12	2	-3	0	-9	12*	1
FC(F)(F)c1cccc(N2CCN(C(=S)NCC3CCCO3)CC2)c1 (stereo not drawn)	-1	27*	-16	-2	-8	10
COc1ccc(-n2ncc3c(N4CCC(C)CC4)ncnc32)cc1	2	4	-6	-7	4	0
O=C(CCl)N(O)c1ccc(C=Cc2ccccc2)cc1	4	7	3	2	8	5
CC(C)Sc1n[nH]c(=O)n1-c1ccccc1	1	6	-4	-2	-10	8
CC1(C(=O)NS(=O)(=O)c2ccc(C#N)cc2)CCN1C(=O)C1(c2ccccc2)CCCC1 (stereo not drawn)	-1	-3	1	-15	18*	2
CC(C)CNS(=O)(=O)c1ccc(CCC(=O)NC2CCCCC2)cc1	7	-14	20*	-8	1	2
Cc1nccn1CCCNC(=O)CC1C(=O)NCCN1Cc1ccc(F)cc1Cl (stereo not drawn)	-5	-10	0	-9	5	0
O=C(COc1cccc(Cl)c1)NNC(=S)Nc1ccccc1	-1	-5	-7	1	-1	1
CCOC(=O)c1cnc2c(C)cc(C)cc2c1NCCCN1CCOCC1	5	1	1	13	-10	0
C#CCOCCOCCOCCNc1nc(N2CCN(C(=O)CCCCCCCCCCNC(=O)[C@H]([C@@H](C)CC)n3cc(CCCCN=C(N)N)nn3)CC2)nc(N2CCN(C(=O)CCCCCCCCCCNC(=O)[C@H](CO)n3cc(CCCCCN)nn3)CC2)n1	-7	23	-10	34*	-13	1
CC(=O)Nc1cc(-c2ccccc2Cl)cn2c(-c3ccc(S(C)(=O)=O)cc3)cnc12	1	5	-5	-12	3	4
O=C(NCc1ccccc1F)c1ccc(S(=O)(=O)N2CCCCCC2)cc1	-1	12	-7	7	-5	6
O=C(/C=C/c1ccccc1)N1c2ccccc2Sc2ccc(C(F)(F)F)cc21	2	7	7	-7	29*	0
OC(c1ccccc1)(c1ccccc1)C1CCN(CCCOc2ccc(F)cc2)CC1	-4	55*	-24	65*	-16	18
O=C(Nc1ccc(-c2nc3ccccc3s2)c(O)c1)C1=COCCO1	1	-12	3	-24	9	-2
CCOc1ccc(S(=O)(=O)NCCc2cn3ccccc3n2)cc1	-5	12	3	-2	16*	2
OCCN(CC#CCC(O)(c1ccccc1)C1CCCC1)CCO (stereo not drawn)	-13	-1	7	-7	-1	1
CCOc1cc(-c2nc3ccccn3c2NCC2CCCO2)ccc1O (stereo not drawn)	5	24	-17	30*	-25	22
CC(=O)Nc1ccc(OCC(O)Cn2c3ccccc3c3ccccc32)cc1 (stereo not drawn)	3	-2	0	0	16	11
CCOC(=O)c1[nH]ncc1CN1CCN(Cc2ccccc2)C(CCO)C1 (stereo not drawn)	-2	-4	12	-5	1	1
CCn1ccnc1CNC(=O)c1ccc2oc(C(C)C)nc2c1	-8	13	-10	9	-12	1
OC(CNCC1(N2CCCCC2)CCCCC1)COc1ccc(Cl)cc1Cl (stereo not drawn)	-14	-8	26*	-8	-3	5
SMILES	M5 ag	CHRM5 antagonist	CHRM5 PAM	M4 antag	M4 PAM	M4 ag
COc1cc(/C=C2\SC(=Nc3ccc(Cl)c(C(=O)O)c3)NC2=O)c(Br)c(Br)c1O	190*	43*	-34	16	-19	51*
COc1cc2c(cc1OC)CN(C(=O)CNS(=O)(=O)c1ccc(C)c(C)c1)CC2	1	21	23*	19	30*	16
Cc1cccc(NC(=O)CSCC(=O)N2CCN(Cc3ccc4c(c3)OCO4)CC2)c1	-3	2	-1	-14	1	2
CC1(c2ccc(Cl)cc2)NC(=O)N(CC(=O)N2CCc3ccccc32)C1=O (stereo not drawn)	40*	7	-3	-7	-1	38*
O=C(NNC(=O)c1cccc2ccccc12)c1ccccc1O	-1	7	-1	-14	17*	7
COc1ccccc1CC1S/C(=N/N=C/c2ccco2)NC1=O (stereo not drawn)	-2	1	-3	6	-3	1
COc1cccc(CN2CC(C(=O)NC3CCC3)CCC2=O)c1 (stereo not drawn)	-4	-3	2	2	5	1
CCOC(=O)C1CCN(Cc2cn(C)nc2-c2ccc(Oc3ccccc3)cc2)CC1	-5	10	5	10	-2	2
COc1cccc(C2SCC(=O)N2c2ccc(Br)cc2)c1OC (stereo not drawn)	-8	35*	-20	66*	-39	-2
COc1cccc(NC(=O)Nc2ccc(C(C)(C)C)cc2)c1	4	35*	-20	19	-18	13
CCOc1ccc(OCCC(=O)N(CC(C)C)c2c(N)n(Cc3ccccc3)c(=O)[nH]c2=O)cc1	4	-3	7	0	12	4
CN1CCN(C2=Cc3ccccc3Sc3cc(F)c(F)cc32)CC1	-12	22	-43	17	-17	4
CC(C)OCCCN(C)C1CCN(S(=O)(=O)c2ccc(-c3cc(C(F)(F)F)no3)s2)CC1	-7	9	-9	53*	-21	7
CCc1nnc(NS(=O)(=O)c2ccc(NC(=S)NC(=O)/C=C/c3ccc(C(C)C)cc3)cc2)s1	-7	12	-21	27*	-13	-1
Nc1c(C(=O)CSc2n[nH]c(-c3ccccc3Br)n2)c(=O)[nH]c(=O)n1C1CC1	0	0	-1	0	1	0

Assay outcomes as filed in PubChem.
